# Calls of active or inactive are those of the source. The rule behind the calls is not given here.
# What was measured:
# [1] = target: Angiotensin-converting enzyme (Homo sapiens) (UniProt P12821); assay: Inhibition of ACE (unknown origin) at 0.5 uM to 10 uM uM using synthetic peptide hippuryl-histidyl-leucine substrate by high-throughput colorimetric screening method
# Method in brief: (§1)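 ACE activity was followed by the release of hippuric acid from the substrate hippuryl-histidyl-leucine. The released hippuric acid was converted to a yellow product with pyridine and benzene sulfonyl chloride, and the colour was read colorimetrically as absorbance. Each condition was run in triplicate and averaged, with lisinopril as the reference standard.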
# [2] = target: Angiotensin-converting enzyme (Homo sapiens) (UniProt P12821); assay: Inhibition of ACE (unknown origin) at 1 uM using synthetic peptide hippuryl-histidyl-leucine substrate by high-throughput colorimetric screening method; method in brief: as §1
# [3] = target: Angiotensin-converting enzyme (Homo sapiens) (UniProt P12821); assay: Inhibition of ACE (unknown origin) at 1 uM using synthetic peptide hippuryl-histidyl-leucine substrate by high-throughput colorimetric screening method relative to lisinopril
# Angiotensin-converting enzyme (Homo sapiens), sequence (P12821 whole entry): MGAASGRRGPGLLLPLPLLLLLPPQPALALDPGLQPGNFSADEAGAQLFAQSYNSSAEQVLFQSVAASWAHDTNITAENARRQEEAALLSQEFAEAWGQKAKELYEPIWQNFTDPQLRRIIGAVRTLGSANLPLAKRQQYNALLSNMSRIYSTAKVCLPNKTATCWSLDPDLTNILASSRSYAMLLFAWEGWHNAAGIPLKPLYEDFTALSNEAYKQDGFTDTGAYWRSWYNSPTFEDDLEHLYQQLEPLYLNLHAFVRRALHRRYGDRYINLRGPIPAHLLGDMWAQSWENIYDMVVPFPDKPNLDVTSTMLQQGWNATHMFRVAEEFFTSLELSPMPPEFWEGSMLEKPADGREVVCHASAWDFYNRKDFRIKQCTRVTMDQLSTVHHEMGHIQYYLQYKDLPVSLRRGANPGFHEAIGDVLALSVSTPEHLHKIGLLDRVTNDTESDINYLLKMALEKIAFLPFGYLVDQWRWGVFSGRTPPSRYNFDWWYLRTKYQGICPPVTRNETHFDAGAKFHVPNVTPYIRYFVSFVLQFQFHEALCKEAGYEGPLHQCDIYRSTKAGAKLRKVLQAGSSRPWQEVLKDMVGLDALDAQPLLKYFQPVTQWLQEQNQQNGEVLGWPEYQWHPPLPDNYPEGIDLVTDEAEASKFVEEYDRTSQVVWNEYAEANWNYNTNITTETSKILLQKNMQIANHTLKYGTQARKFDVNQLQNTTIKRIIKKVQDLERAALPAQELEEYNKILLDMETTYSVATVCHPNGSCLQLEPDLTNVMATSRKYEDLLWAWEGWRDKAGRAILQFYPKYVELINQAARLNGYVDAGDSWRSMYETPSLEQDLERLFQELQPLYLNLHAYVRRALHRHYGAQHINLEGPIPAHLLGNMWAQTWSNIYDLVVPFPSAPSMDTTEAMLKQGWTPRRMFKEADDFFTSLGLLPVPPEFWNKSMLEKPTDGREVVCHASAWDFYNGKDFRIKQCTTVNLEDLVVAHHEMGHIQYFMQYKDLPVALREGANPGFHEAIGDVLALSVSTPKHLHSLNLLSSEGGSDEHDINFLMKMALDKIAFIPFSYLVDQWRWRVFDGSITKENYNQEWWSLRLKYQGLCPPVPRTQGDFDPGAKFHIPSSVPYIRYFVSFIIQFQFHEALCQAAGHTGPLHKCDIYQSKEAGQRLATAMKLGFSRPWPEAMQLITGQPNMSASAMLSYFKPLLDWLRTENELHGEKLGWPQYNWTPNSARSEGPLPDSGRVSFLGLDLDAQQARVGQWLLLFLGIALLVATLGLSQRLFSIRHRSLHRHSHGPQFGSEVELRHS
SMILES,inhibition [1],inhibition [2] [%],inhibition [3] [%]
Cc1ccc(-c2nc3ccccc3c(=O)n2CC(O)COc2cccc3[nH]c4ccccc4c23)cc1 (stereo not drawn),Active,> 75,100
O=c1c2ccccc2nc(-c2ccc(F)cc2)n1CC(O)COc1cccc2[nH]c3ccccc3c12 (stereo not drawn),,17,
Cc1nc2ccccc2c(=O)n1CC(O)COc1cccc2[nH]c3ccccc3c12 (stereo not drawn),,17,
O=c1c2ccccc2nc(-c2ccc(Cl)cc2Cl)n1CC(O)COc1cccc2[nH]c3ccccc3c12 (stereo not drawn),,17,
O=c1c2ccccc2nc(-c2ccccc2)n1CC(O)COc1cccc2[nH]c3ccccc3c12 (stereo not drawn),Active,> 75,100
O=c1c2ccccc2nc(-c2ccc([N+](=O)[O-])cc2)n1CC(O)COc1cccc2[nH]c3ccccc3c12 (stereo not drawn),,17,
O=c1c2ccccc2nc(C(F)(F)F)n1CC(O)COc1cccc2[nH]c3ccccc3c12 (stereo not drawn),Active,> 75,82.9

# From ChEMBL document CHEMBL3414498, “Design and synthesis of 3-(3-((9H-carbazol-4-yl)oxy)-2-hydroxypropyl)-2-phenylquinazolin-4(3H)-one derivatives to induce ACE inhibitory activity” (Eur J Med Chem, 2015)
